In ChEMBL document CHEMBL1123977, “Synthesis, receptor binding, and tissue distribution of (17 alpha,20E)- and (17 alpha,20Z)-21-[125I]iodo-19-norpregna-1,3,5(10), 20-tetraene-3,17-diol ” (1988):
Values joined by “and” are separate entries in the source; they are usually repeats but may differ in a detail not shown here. Identical values can stand only once.

Legend:
Rattus norvegicus [1] = assay: Mean uptake in blood 5 hr after intravenous injection of 3 microCi (111 kBq); assay type: functional
How it was run: (§1)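 Immature female Fischer rats (24 days old, 55-60 g) had free access to food and water. They were warmed under an infrared lamp, then given 200 μL HPLC-purified 125I-labeled steroid (3 μCi, 111 kBq) in saline with 9% ethanol and 1% Tween 80 via the lateral tail vein. Where stated, 60 μg unlabeled estradiol was co-injected. Rats were killed at 1, 2 or 5 h. Tissues were KCl-washed, blotted, weighed and gamma-counted against a reference of the injectate. Results are PDK (% dose × kg/g), mean and SD of three rats.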

Rattus norvegicus [2] = assay: Mean uptake in brain 2 hr after intravenous injection of 3 microCi (111 kBq); assay type: functional; how it was run: as §1
Rattus norvegicus [3] = assay: Mean uptake in spleen 5 hr after intravenous injection of 3 microCi (111 kBq); assay type: functional; how it was run: as §1
Rattus norvegicus [4] = assay: In vivo deiodination in 1 hour after administration of compound; assay type: functional
How it was run: (§2)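 In immature female Fischer rats given 3 μCi (111 kBq) of 125I-steroid iv, deiodination was estimated from thyroid PDK at 1, 2 or 5 h, or at 2 h with 60 μg co-injected estradiol. Thyroid uptake after [125I]NaI injection at the same time interval was taken as 100%.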

Rattus norvegicus [5] = assay: Mean uptake in spleen 2 hr after intravenous injection of 3 microCi (111 kBq) in presence of 60 ug coinjected estradiol; assay type: functional; how it was run: as §1
Rattus norvegicus [6] = assay: Mean uptake in lungs 1 hr after intravenous injection of 3 microCi (111 kBq) of the compound; assay type: functional; how it was run: as §1
Rattus norvegicus [7] = assay: Mean uptake in ovaries 5 hr after intravenous injection of 3 microCi (111 kBq); assay type: functional, Female gonad; how it was run: as §1
Rattus norvegicus [8] = assay: Mean uptake in lungs 5 hr after intravenous injection of 3 microCi (111 kBq); assay type: functional; how it was run: as §1
Rattus norvegicus [9] = assay: In vivo deiodination in 2 hour after administration of compound in presence of 60 microg of estradiol; assay type: functional; how it was run: as §2
Rattus norvegicus [10] = assay: Mean uptake in muscle 1 hr after intravenous injection of 3 microCi (111 kBq) of the compound; assay type: functional, Muscle tissue; how it was run: as §1
Rattus norvegicus [11] = assay: Mean uptake in thyroid 1 hr after intravenous injection of 3 microCi (111 kBq) of the compound; assay type: functional, Thyroid gland; how it was run: as §1
Rattus norvegicus [12] = assay: Mean uptake in adrenals 5 hr after intravenous injection of 3 microCi (111 kBq); assay type: functional, Adrenal gland; how it was run: as §1
Rattus norvegicus [13] = assay: Mean uptake in muscle 2 hr after intravenous injection of 3 microCi (111 kBq); assay type: functional, Muscle tissue; how it was run: as §1
Rattus norvegicus [14] = assay: Mean uptake in uterus 2 hr after intravenous injection of 3 microCi (111 kBq); assay type: functional
How it was run: (§3)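 Immature female Fischer rats (24 days old, 55-60 g), food and water free. 3 μCi (111 kBq) HPLC-purified 125I-labeled steroid given iv via lateral tail vein in 200 μL saline containing 9% ethanol and 1% Tween 80; receptor-saturation group co-injected with 60 μg unlabeled estradiol. Sacrificed at set times; uterus washed with 0.154 M KCl, blotted, weighed, gamma counted against injected reference; expressed as PDK (% dose × kg/g), mean of three rats.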

Rattus norvegicus [15] = assay: Mean uptake in adrenals 2 hr after intravenous injection of 3 microCi (111 kBq); assay type: functional, Adrenal gland; how it was run: as §1
Rattus norvegicus [16] = assay: Mean uptake in kidneys 1 hr after intravenous injection of 3 microCi (111 kBq) of the compound; assay type: functional; how it was run: as §1
Rattus norvegicus [17] = assay: Mean uptake in thyroid 2 hr after intravenous injection of 3 microCi (111 kBq) in presence of 60 ug coinjected estradiol; assay type: functional, Thyroid gland; how it was run: as §1
Rattus norvegicus [18] = assay: Mean uptake in blood 2 hr after intravenous injection of 3 microCi (111 kBq) in presence of 60 ug coinjected estradiol; assay type: functional; how it was run: as §1
Rattus norvegicus [19] = assay: Mean uptake in liver 2 hr after intravenous injection of 3 microCi (111 kBq); assay type: functional; how it was run: as §1
Rattus norvegicus [20] = assay: In vivo deiodination in 2 hour after administration of compound; assay type: functional; how it was run: as §2
Rattus norvegicus [21] = assay: Mean uptake in adrenals 1 hr after intravenous injection of 3 microCi (111 kBq) of the compound; assay type: functional, Adrenal gland; how it was run: as §1
Rattus norvegicus [22] = assay: Mean uptake in kidneys 2 hr after intravenous injection of 3 microCi (111 kBq); assay type: functional; how it was run: as §1
Rattus norvegicus [23] = assay: Mean uptake in ovaries 2 hr after intravenous injection of 3 microCi (111 kBq) in presence of 60 ug coinjected estradiol; assay type: functional, Female gonad; how it was run: as §1
Rattus norvegicus [24] = assay: Mean uptake in lungs 2 hr after intravenous injection of 3 microCi (111 kBq); assay type: functional; how it was run: as §1
Rattus norvegicus [25] = species: Rattus norvegicus; assay: Effect of Co-injection with estradiol on the uterus to blood ratio (Co-injected with 60 microg of estradiol (E2)); assay type: functional
How it was run: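 Immature female Fischer rats (24 days, 55-60 g) received 3 μCi (111 kBq) 125I-labelled steroid iv via the lateral tail vein, in 200 μL 9% ethanol-saline with 1% Tween 80, co-injected with 60 μg unlabelled estradiol. Killed at 2 h. Uterus and blood were KCl-washed and gamma-counted as PDK. Ratio is the mean of three rats; % change is versus tracer-only animals.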

Rattus norvegicus [26] = assay: In vivo deiodination in 5 hr after administration of compound; assay type: functional; how it was run: as §2
Rattus norvegicus [27] = assay: Mean uptake in liver 1 hr after intravenous injection of 3 microCi (111 kBq) of the compound; assay type: functional; how it was run: as §1
Rattus norvegicus [28] = assay: Mean uptake in blood after intravenous injection of 3 microCi (111 kBq) of the compound; assay type: functional; how it was run: as §1
Rattus norvegicus [29] = assay: Mean uptake in lungs 2 hr after intravenous injection of 3 uM Ci (111 kBq) in presence of 60 ug coinjected estradiol; assay type: functional; how it was run: as §1
Rattus norvegicus [30] = assay: Mean uptake in uterus 5 hr after intravenous injection of 3 microCi (111 kBq); assay type: functional; how it was run: as §3
Rattus norvegicus [31] = assay: Mean uptake in uterus 1 hr after intravenous injection of 3 microCi (111 kBq) of the compound; assay type: functional; how it was run: as §1
Rattus norvegicus [32] = assay: Mean uptake in liver 2 hr after intravenous injection of 3 microCi (111 kBq) in presence of 60 ug coinjected estradiol; assay type: functional; how it was run: as §1
Rattus norvegicus [33] = assay: Mean uptake in brain 1 hr after intravenous injection of 3 microCi (111 kBq) of the compound; assay type: functional; how it was run: as §1
Rattus norvegicus [34] = assay: Mean uptake in uterus 2 hr after intravenous injection of 3 uM Ci (111 kBq) in presence of 60 ug coinjected estradiol; assay type: functional; how it was run: as §3
Rattus norvegicus [35] = assay: Mean uptake in adrenals 2 hr after intravenous injection of 3 uM Ci (111 kBq) in presence of 60 ug coinjected estradiol; assay type: functional, Adrenal gland; how it was run: as §1
Rattus norvegicus [36] = assay: Mean uptake in kidneys 5 hr after intravenous injection of 3 microCi (111 kBq); assay type: functional; how it was run: as §1
Rattus norvegicus [37] = assay: Mean uptake in thyroid 2 hr after intravenous injection of 3 microCi (111 kBq); assay type: functional, Thyroid gland; how it was run: as §1
Rattus norvegicus [38] = assay: Mean uptake in ovaries 2 hr after intravenous injection of 3 microCi (111 kBq); assay type: functional, Female gonad; how it was run: as §1
Rattus norvegicus [39] = assay: Mean uptake in spleen 2 hr after intravenous injection of 3 microCi (111 kBq); assay type: functional; how it was run: as §1
Rattus norvegicus [40] = assay: Mean uptake in ovaries 1 hr after intravenous injection of 3 microCi (111 kBq) of the compound; assay type: functional, Female gonad; how it was run: as §1
Rattus norvegicus [41] = assay: Mean uptake in kidneys 2 hr after intravenous injection of 3 microCi (111 kBq) in presence of 60 ug coinjected estradiol; assay type: functional, Kidney; how it was run: as §1
Rattus norvegicus [42] = assay: Mean uptake in liver 5 hr after intravenous injection of 3 microCi (111 kBq); assay type: functional; how it was run: as §1
Rattus norvegicus [43] = assay: Mean uptake in spleen 1 hr after intravenous injection of 3 microCi (111 kBq) of the compound; assay type: functional; how it was run: as §1
Rattus norvegicus [44] = assay: Mean uptake in blood 2 hr after intravenous injection of 3 microCi (111 kBq); assay type: functional; how it was run: as §1
Rattus norvegicus [45] = assay: Mean uptake in brain 2 hr after intravenous injection of 3 uM Ci (111 kBq) in presence of 60 ug coinjected estradiol; assay type: functional; how it was run: as §1
Rattus norvegicus [46] = assay: Mean uptake in muscles 5 hr after intravenous injection of 3 microCi (111 kBq); assay type: functional, Muscle tissue; how it was run: as §1

For `C[C@]12CC[C@@H]3c4ccc(O)cc4CC[C@H]3[C@@H]1CC[C@@]2(O)/C=C/[125I]`, the PDK (Rattus norvegicus [1]) was 9, the PDK (Rattus norvegicus [2]) was 12 and the PDK (Rattus norvegicus [3]) was 4. It also gave a Deiodination (Rattus norvegicus [4]) of 2%, a PDK (Rattus norvegicus [5]) of 11 and a PDK (Rattus norvegicus [6]) of 49. For the same molecule, the PDK (Rattus norvegicus [7]) was 16, the PDK (Rattus norvegicus [8]) was 8 and the Deiodination (Rattus norvegicus [9]) was 1.7%. For the same molecule, the PDK (Rattus norvegicus [10]) was 30, the PDK (Rattus norvegicus [11]) was 1331 and the PDK (Rattus norvegicus [12]) was 21. For the same molecule, the PDK (Rattus norvegicus [13]) was 11 and 13, the PDK (Rattus norvegicus [14]) was 35 and the PDK (Rattus norvegicus [15]) was 72. It also gave a PDK (Rattus norvegicus [16]) of 71, a PDK (Rattus norvegicus [17]) of 2300 and a PDK (Rattus norvegicus [18]) of 10. For the same molecule, the PDK (Rattus norvegicus [19]) was 92, the Deiodination (Rattus norvegicus [20]) was 2.1% and the PDK (Rattus norvegicus [21]) was 175. For the same molecule, the PDK (Rattus norvegicus [22]) was 27, the PDK (Rattus norvegicus [23]) was 39 and the PDK (Rattus norvegicus [24]) was 25. For the same molecule, the Change (Rattus norvegicus [25]) was -41%, the “Uterus to blood ratio” value (Rattus norvegicus [25]) was 2.32 and the Deiodination (Rattus norvegicus [26]) was 4.4%. The PDK (Rattus norvegicus [27]) was 245, the PDK (Rattus norvegicus [28]) was 17 and the PDK (Rattus norvegicus [29]) was 28. It also gave a PDK (Rattus norvegicus [30]) of 11, a PDK (Rattus norvegicus [31]) of 92 and a PDK (Rattus norvegicus [32]) of 106. For the same molecule, the PDK (Rattus norvegicus [33]) was 38, the PDK (Rattus norvegicus [34]) was 22 and the PDK (Rattus norvegicus [35]) was 73. The PDK (Rattus norvegicus [36]) was 10, the PDK (Rattus norvegicus [37]) was 2870 and the PDK (Rattus norvegicus [38]) was 43. For the same molecule, the PDK (Rattus norvegicus [39]) was 10, the PDK (Rattus norvegicus [40]) was 108 and the PDK (Rattus norvegicus [41]) was 29. It also gave a PDK (Rattus norvegicus [42]) of 55, a PDK (Rattus norvegicus [43]) of 27 and a PDK (Rattus norvegicus [44]) of 10. For the same molecule, the PDK (Rattus norvegicus [45]) was 14 and the PDK (Rattus norvegicus [46]) was 4.
